Bioassay records as filed in PubChem BioAssay.
The list is not random: actives were taken first. Their share in the collection is about 3.7%.
Calpain2 inh: blocks pig calpain II enzyme activity; purified calpain II, fluorogenic peptide substrate, 30 min; inhibition, % at 16 µM; hit rate 0.37% among 220,000;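 active = inhibition above about 50%, limit read from the data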
PKD1 inh: PKD1 (human) kinase inhibition | hit rate 0.056% among 200,000 | Q15139 | inhibition, % (no concentration beside the values) | PKD1 kinase fluorescence polarization assay; in the data active = inhibition above about 50%
Arbovirus inh: antivirals against arbovirus infection. arbovirus infection cell-based antiviral screen. inhibition, % at 10 µM. hit rate 0.37% among 200,000. AID 1251; in the data active = inhibition above about 30%
ROMK primary: human ROMK K+ channel modulation, primary screen | P48048 | Tet-inducible ROMK, thallium flux fluorescence; actives lie on both sides | B-score at 10 µM | hit rate 2% among 130,000;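 active = signal ratio slope over the read window, or its plate-corrected B-score, at least 3 SD from the plate mean, either direction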;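 also: B-score of the F/F0 ratio slope over 7 to 12 s after thallium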
MDM2 E3 inh: inhibitors of human Mdm2 E3 ubiquitin ligase; Q00987; cell-based MDM2 ubiquitination luciferase reporter, 2 h; 0 = plate control, 100 = twice control, blank-subtracted; signal enhancement, % at 5 µM; hit rate 0.11% among 210,000; AID 1230;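 active = signal enhancement of 30% or more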;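 also: luminescence tracks abundance of the self-degrading MDM2-luciferase fusion protein; higher signal means inhibition of MDM2 E3 ligase activity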
Target sequence (Q00987 whole entry, looked up, the tested form may be a part): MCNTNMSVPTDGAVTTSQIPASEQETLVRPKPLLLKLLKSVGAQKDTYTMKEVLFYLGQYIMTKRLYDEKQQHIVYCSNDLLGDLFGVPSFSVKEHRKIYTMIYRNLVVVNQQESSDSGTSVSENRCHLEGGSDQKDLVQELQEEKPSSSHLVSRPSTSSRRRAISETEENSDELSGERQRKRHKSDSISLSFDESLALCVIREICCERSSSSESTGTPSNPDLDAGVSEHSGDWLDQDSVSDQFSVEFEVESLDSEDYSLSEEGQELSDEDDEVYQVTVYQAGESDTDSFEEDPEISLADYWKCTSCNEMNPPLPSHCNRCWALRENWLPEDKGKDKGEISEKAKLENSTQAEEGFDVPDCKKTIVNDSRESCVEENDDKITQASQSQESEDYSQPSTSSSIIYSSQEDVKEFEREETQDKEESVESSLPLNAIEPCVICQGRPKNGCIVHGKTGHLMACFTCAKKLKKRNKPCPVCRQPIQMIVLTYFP
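Material: stable MDM2–luciferase fusion reporter cells / Quantity: 2000 cells/well / Dosing: single 5 µM compound dose, 0.2% final DMSO / Buffer or medium: DMEM / Schedule: 4 h cell settling then 2 h compound exposure, 37 °C / Detection: luminescence with SteadyLite reagent, 15 min at room temperature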
KCC2 mod: KCC2 (human) Cl- transport modulation; KCC2 cells, thallium flux FluoZin-2 fluorescence; B-score of Tl+ flux slope (higher = more flux/activation; lower = inhibition) at 10 µM; hit rate 2.2% among 190,000;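 active = thallium flux slope and its plate-corrected score both differing from the plate sample mean at a set confidence after two filtering rounds, in either direction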;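 also: slope of fluorescence scaled to starting intensity during 10 to 20 s after thallium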
* = called active by the depositor.

C/C(=N\NS(=O)(=O)c1ccccc1)c1cccc(NC(=O)c2cccc(Cl)c2)c1 was read as Calpain2 inh 2, PKD1 inh 10, Arbovirus inh 47*, MDM2 E3 inh -13 and KCC2 mod 0.11.
For O=C(NCc1cccnc1)c1ccc(CN2CCc3ccccc3C2)cc1 the results were Calpain2 inh -1, PKD1 inh -8, Arbovirus inh 1, ROMK primary -1.1 and MDM2 E3 inh 1.
Screening COc1ccc(CNC(=O)CCCn2nc([N+](=O)[O-])cc2C)cc1 returned Calpain2 inh 60*, PKD1 inh -3, Arbovirus inh 18, ROMK primary -0.0058, MDM2 E3 inh 3 and KCC2 mod 0.38.
O=C(c1cccc(F)c1)N1CCN(c2cc(N3CCCCC3)c(F)cc2[N+](=O)[O-])CC1 was read as Calpain2 inh 13, PKD1 inh -12, Arbovirus inh -17 and MDM2 E3 inh 8.
`CSCC[C@H](NC(=O)C1CCN(S(=O)(=O)c2ccc(C)cc2)CC1)C(=O)NC1CCS(=O)(=O)C1` (stereo partly specified) gave Calpain2 inh 8, PKD1 inh -2, Arbovirus inh 3, ROMK primary 0.43, MDM2 E3 inh -11 and KCC2 mod 0.45.
`COc1cccc(CC(NC(C)=O)C(=O)NC2CCN(C(=O)C3CC3)CC2)c1OC` (stereo unspecified) gave Calpain2 inh -24, PKD1 inh 3, Arbovirus inh 4, ROMK primary 0.076, MDM2 E3 inh -19 and KCC2 mod 0.2.
Screening O=C1/C(=C/c2ccncc2)CCC/C1=C\c1ccncc1 returned Calpain2 inh -6, PKD1 inh -1, Arbovirus inh -29, ROMK primary -3.3*, MDM2 E3 inh 12 and KCC2 mod -1.2.
`O=C(CCn1cccc1)NC1CCCc2ccccc21` (stereo unspecified) gave Calpain2 inh -24, PKD1 inh 4, Arbovirus inh -4, ROMK primary 0.14 and MDM2 E3 inh 16.
`COC(=O)N1C/C=C\C(c2ccc(OC)cc2)N(Cc2ccc(F)cc2)C(=O)C1` (stereo unspecified) gave Calpain2 inh -6, MDM2 E3 inh 15 and KCC2 mod 0.15.
`N#CC(c1cccc(Cl)c1)c1ccc2c(C(F)(F)F)cc(C(F)(F)F)nc2n1` (stereo unspecified) gave Calpain2 inh 63*, PKD1 inh 4, Arbovirus inh -31, ROMK primary 3.2*, MDM2 E3 inh -60 and KCC2 mod 29*.
Cc1ccc(C(=O)NCC(=O)OCC(=O)NC(C)c2ccccc2)s1 (stereo unspecified) was read as Calpain2 inh 9, PKD1 inh -3, Arbovirus inh 4, ROMK primary -0.6, MDM2 E3 inh 7 and KCC2 mod -0.62.
For CCN(CC)c1ccc(/C=N/NC(=O)c2ccccn2)cc1 the results were Calpain2 inh -7, MDM2 E3 inh -39 and KCC2 mod -1.2.
`CCCCOC(=O)Nc1ccc(C(=O)OC)cc1` gave Calpain2 inh 16, PKD1 inh 8, Arbovirus inh 3, MDM2 E3 inh -5 and KCC2 mod -0.26.
`CCc1ccc(C(=O)NC(CC(C)C)C(=O)O)cc1` (stereo unspecified) gave Calpain2 inh 1, PKD1 inh 1, Arbovirus inh 12, ROMK primary -0.4, MDM2 E3 inh -10 and KCC2 mod 4.7*.
Screening CCC(C(=O)OCC(=O)Nc1ccc(Cl)c(S(=O)(=O)N(C)C)c1)c1ccccc1 (stereo unspecified) returned Calpain2 inh 59*, PKD1 inh -20, Arbovirus inh 20, MDM2 E3 inh -7 and KCC2 mod -0.85.
For O=c1cc(N2CCCCC2)c(-c2ccccc2)nn1Cc1ccccc1 the results were Calpain2 inh 15, PKD1 inh -4, Arbovirus inh -20, ROMK primary -3.1*, MDM2 E3 inh -11 and KCC2 mod -0.69.
For N#C/C(=N\Nc1ccc(Cl)cc1)C(=O)c1ccccc1 the results were Calpain2 inh -34, PKD1 inh 0, Arbovirus inh -20, ROMK primary 2.8*, MDM2 E3 inh -36 and KCC2 mod -3.5*.
For CCn1nnc2c(=O)oc3ccccc3c21 the results were Calpain2 inh 10, PKD1 inh -5, Arbovirus inh -3, ROMK primary 0.027, MDM2 E3 inh -16 and KCC2 mod -4.3.
O=C(COc1ccc(Br)cc1Cl)NC(=S)N1CCc2ccccc21 was read as Calpain2 inh -29, PKD1 inh 0, Arbovirus inh -8, MDM2 E3 inh -5 and KCC2 mod 23*.
For CN(C(=O)c1ccc(Cl)cc1)C1=CCCCC1CCC#N (stereo unspecified) the results were Calpain2 inh -42, PKD1 inh 0, Arbovirus inh -3, ROMK primary 0.54, MDM2 E3 inh -12 and KCC2 mod -0.093.
